Laboratory results from ChEMBL document CHEMBL3745617 (J Med Chem, 2015).
Active and inactive are the calls of the source. No cut-off for these calls is given here.

Assays:
[1] = target: Tyrosine-protein kinase Blk (Homo sapiens) (UniProt P51451); assay: Inhibition of BLK (unknown origin) expressed in BaF3 cells assessed as inhibition of cell proliferation after 72 hrs by CelltiterGlo assay; format: cell-based
[2] = target: Mast/stem cell growth factor receptor Kit (Homo sapiens, UniProt P10721); assay: Inhibition of c-KIT (unknown origin) expressed in BaF3 cells assessed as inhibition of cell proliferation after 72 hrs by CelltiterGlo assay; format: cell-based
Mast/stem cell growth factor receptor Kit, sequence (P10721 whole entry): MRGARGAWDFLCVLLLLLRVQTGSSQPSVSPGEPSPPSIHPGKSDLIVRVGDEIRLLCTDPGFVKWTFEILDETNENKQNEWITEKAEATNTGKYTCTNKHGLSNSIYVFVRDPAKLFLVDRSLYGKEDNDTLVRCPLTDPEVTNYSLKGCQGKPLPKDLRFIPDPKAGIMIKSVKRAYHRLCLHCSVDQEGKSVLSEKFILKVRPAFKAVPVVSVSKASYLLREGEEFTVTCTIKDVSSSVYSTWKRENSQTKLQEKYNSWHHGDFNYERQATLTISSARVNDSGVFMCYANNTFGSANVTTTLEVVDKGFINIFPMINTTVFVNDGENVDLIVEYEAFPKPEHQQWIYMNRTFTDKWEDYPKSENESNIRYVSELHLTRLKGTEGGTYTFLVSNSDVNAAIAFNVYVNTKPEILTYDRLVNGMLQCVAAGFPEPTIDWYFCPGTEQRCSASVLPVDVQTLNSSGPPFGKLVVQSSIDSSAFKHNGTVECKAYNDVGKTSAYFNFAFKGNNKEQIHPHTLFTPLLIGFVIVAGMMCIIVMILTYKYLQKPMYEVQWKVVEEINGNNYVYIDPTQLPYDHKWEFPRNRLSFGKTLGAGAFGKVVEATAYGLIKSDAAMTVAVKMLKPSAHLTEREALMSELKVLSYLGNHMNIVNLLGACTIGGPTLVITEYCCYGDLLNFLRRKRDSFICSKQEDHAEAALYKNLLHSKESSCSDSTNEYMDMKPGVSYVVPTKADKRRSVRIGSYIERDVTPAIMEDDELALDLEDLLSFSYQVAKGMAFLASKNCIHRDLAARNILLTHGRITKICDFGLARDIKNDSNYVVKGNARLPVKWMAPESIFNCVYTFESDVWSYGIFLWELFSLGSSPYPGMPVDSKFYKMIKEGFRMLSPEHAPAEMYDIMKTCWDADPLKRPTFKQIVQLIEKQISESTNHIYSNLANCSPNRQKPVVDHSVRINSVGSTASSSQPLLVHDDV

[3] = target: Tyrosine-protein kinase JAK1 (Homo sapiens) (UniProt P23458); assay: Inhibition of JAK1 (unknown origin) expressed in BaF3 cells assessed as inhibition of cell proliferation after 72 hrs by CelltiterGlo assay; format: cell-based
[4] = target: Tyrosine-protein kinase JAK2 (Homo sapiens) (UniProt O60674); assay: Inhibition of JAK2 (unknown origin) expressed in BaF3 cells assessed as inhibition of cell proliferation after 72 hrs by CelltiterGlo assay; format: cell-based
[5] = target: Tyrosine-protein kinase JAK3 (Homo sapiens) (UniProt P52333); assay: Inhibition of JAK3 (unknown origin) expressed in BaF3 cells assessed as inhibition of cell proliferation after 72 hrs by CelltiterGlo assay; format: cell-based
Tyrosine-protein kinase JAK3 (Homo sapiens), sequence (P52333 whole entry): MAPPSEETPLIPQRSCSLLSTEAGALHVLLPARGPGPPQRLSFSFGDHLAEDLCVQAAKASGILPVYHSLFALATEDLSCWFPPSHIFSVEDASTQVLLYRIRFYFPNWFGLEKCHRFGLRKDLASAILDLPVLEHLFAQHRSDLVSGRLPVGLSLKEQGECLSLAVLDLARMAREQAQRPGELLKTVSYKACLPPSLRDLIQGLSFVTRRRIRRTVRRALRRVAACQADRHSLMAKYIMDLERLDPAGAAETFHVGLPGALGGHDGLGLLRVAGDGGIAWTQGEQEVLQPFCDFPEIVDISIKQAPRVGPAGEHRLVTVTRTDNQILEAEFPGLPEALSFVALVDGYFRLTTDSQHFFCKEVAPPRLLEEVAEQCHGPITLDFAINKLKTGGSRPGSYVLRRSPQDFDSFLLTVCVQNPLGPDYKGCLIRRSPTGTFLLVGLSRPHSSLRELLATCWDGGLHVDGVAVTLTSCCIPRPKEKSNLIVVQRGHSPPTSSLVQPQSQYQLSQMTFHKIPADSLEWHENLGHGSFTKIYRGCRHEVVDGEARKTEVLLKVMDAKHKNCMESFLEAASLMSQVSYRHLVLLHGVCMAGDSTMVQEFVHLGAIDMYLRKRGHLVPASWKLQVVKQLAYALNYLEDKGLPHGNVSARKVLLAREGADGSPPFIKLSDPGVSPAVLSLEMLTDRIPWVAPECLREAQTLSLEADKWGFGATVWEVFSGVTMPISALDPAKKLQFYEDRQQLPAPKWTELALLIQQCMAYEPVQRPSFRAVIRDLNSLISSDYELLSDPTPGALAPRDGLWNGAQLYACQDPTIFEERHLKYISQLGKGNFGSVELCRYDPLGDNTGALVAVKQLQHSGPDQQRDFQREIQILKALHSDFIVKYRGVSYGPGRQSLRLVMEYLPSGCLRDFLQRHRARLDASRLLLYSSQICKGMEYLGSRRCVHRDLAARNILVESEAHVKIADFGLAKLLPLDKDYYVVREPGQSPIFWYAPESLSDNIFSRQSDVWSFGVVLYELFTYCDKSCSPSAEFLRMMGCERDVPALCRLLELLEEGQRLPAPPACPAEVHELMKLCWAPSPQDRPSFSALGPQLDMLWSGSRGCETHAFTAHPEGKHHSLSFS

[6] = target: Cytoplasmic tyrosine-protein kinase BMX (Homo sapiens) (UniProt P51813); assay: Inhibition of BMX (unknown origin) expressed in BaF3 cells assessed as inhibition of cell proliferation after 72 hrs by CelltiterGlo assay; format: cell-based
[7] = Antiproliferative activity against human MOLM14 cells after 72 hrs by CelltiterGlo assay; format: functional; conditions: MOLM-14, 72 h
[8] = Antiproliferative activity against human JVM2 cells after 72 hrs by CelltiterGlo assay; format: functional; conditions: JVM-2, 72 h
[9] = Antiproliferative activity against human NAMALWA cells after 72 hrs by CelltiterGlo assay; format: functional; conditions: NAMALVA
[10] = Antiproliferative activity against human NB4 cells after 72 hrs by CelltiterGlo assay; format: functional; conditions: NB-4, 72 h
[11] = Cmax in Sprague-Dawley rat at 1 mg/kg, iv; format: ADME, organism-based; set-up: dose 1 mg/kg, route intravenous; conditions: in vivo
[12] = AUC (0 to infinity) in Sprague-Dawley rat at 1 mg/kg, iv; format: ADME, organism-based; set-up: dose 1 mg/kg, route intravenous, time infinity; conditions: in vivo
[13] = Mean residence time (0 to infinity) in Sprague-Dawley rat at 10 mg/kg, po; format: ADME, organism-based; conditions: in vivo
Mus musculus = assay: Toxicity in nu/nu mouse xenografted with human MV4-11 cells assessed as body weight at 12.5 to 50 mg/kg/day administered via oral gavge; format: organism-based; conditions: in vivo
Outline: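 Female nu/nu mice carried established MV4-11 xenografts. Daily oral gavage of 12.5, 25.0 or 50.0 mg/kg/d, or vehicle, began once tumors reached 200 to 400 mm3. Each group had 5 animals, and body weight was tracked over a 22-day treatment period. Data are given as mean ± SEM.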

MV4-11 [14] = assay: Antitumor activity against human MV4-11 cells xenografted in nu/nu mouse assessed as tumor weight at 12.5 mg/kg/day administered via oral gavage measured after 22 days of treatment (reference value: 2.5 g); format: functional
MV4-11 [15] = assay: Antitumor activity against human MV4-11 cells xenografted in nu/nu mouse assessed as tumor weight at 25 mg/kg/day administered via oral gavage measured after 22 days of treatment (reference value: 2.5 g); format: functional
[16] = test system: Receptor-type tyrosine-protein kinase FLT3 (Homo sapiens), P36888 [UNDEFINED MUTATION]; assay: Inhibition of FLT3 ITD mutant (unknown origin) expressed in BaF3 cells assessed as inhibition of cell proliferation after 72 hrs by CelltiterGlo assay; format: cell-based
[17] = Cytotoxicity against mouse BAF3 cells assessed as cell proliferation after 72 hrs by CelltiterGlo assay; format: cell-based
[18] = target: Tyrosine-protein kinase Blk (Homo sapiens) (UniProt P51451); assay: Inhibition of BLK (unknown origin) assessed as remaining activity at 1 uM relative to control
Outline: (§1)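 KinomeScan competitive binding panel of 468 kinases. Compound tested at a single 1 µM concentration. Read-out is percent of kinase activity remaining relative to a DMSO control.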

[19] = target: Tyrosine-protein kinase HCK (Homo sapiens) (UniProt P08631); assay: Inhibition of HCK (unknown origin) assessed as remaining activity at 1 uM relative to control; outline: as §1
[20] = target: Tyrosine-protein kinase Lck (Homo sapiens) (UniProt P06239); assay: Inhibition of LCK (unknown origin) assessed as remaining activity at 1 uM relative to control
Outline: (§2)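 KinomeScan competition binding panel of 468 kinases, with the compound tested at 1 µM. Each kinase's result is reported as percent activity remaining relative to a DMSO control.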

[21] = target: Platelet-derived growth factor receptor beta (Homo sapiens) (UniProt P09619); assay: Inhibition of PDGFRB (unknown origin) assessed as remaining activity at 1 uM relative to control
Platelet-derived growth factor receptor beta (Homo sapiens), sequence (P09619 whole entry): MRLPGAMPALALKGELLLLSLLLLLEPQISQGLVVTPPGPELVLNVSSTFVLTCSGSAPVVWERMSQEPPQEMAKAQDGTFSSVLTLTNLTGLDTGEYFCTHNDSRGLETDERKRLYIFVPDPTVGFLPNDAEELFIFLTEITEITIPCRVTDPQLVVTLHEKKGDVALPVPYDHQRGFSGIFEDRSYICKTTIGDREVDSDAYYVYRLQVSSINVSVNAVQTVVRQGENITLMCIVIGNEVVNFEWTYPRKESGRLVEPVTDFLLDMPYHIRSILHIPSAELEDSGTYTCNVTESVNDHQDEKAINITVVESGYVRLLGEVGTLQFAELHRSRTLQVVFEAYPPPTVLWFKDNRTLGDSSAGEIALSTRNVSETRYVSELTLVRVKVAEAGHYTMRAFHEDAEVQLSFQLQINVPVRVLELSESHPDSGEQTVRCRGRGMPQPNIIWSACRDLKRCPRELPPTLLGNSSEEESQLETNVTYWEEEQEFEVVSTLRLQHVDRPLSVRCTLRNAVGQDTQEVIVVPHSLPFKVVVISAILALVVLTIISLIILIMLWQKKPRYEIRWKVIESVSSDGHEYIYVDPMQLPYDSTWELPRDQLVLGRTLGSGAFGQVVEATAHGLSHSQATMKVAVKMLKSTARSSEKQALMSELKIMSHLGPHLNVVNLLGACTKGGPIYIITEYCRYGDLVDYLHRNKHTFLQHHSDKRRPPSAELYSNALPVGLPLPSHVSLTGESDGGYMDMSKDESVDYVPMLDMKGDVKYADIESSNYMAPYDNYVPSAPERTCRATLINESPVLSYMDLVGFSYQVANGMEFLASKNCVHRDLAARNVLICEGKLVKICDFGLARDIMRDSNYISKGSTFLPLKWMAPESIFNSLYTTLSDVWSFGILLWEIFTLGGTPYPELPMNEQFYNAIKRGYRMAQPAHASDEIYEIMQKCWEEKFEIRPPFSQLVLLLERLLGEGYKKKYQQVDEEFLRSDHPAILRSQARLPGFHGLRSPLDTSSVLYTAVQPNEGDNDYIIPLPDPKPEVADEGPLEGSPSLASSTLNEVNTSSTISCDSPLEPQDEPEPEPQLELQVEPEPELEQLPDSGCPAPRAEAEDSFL

[22] = target: Proto-oncogene tyrosine-protein kinase receptor Ret (Homo sapiens) (UniProt P07949); assay: Inhibition of RET (unknown origin) assessed as remaining activity at 1 uM relative to control; outline: as §2
Proto-oncogene tyrosine-protein kinase receptor Ret (Homo sapiens), sequence (P07949 whole entry): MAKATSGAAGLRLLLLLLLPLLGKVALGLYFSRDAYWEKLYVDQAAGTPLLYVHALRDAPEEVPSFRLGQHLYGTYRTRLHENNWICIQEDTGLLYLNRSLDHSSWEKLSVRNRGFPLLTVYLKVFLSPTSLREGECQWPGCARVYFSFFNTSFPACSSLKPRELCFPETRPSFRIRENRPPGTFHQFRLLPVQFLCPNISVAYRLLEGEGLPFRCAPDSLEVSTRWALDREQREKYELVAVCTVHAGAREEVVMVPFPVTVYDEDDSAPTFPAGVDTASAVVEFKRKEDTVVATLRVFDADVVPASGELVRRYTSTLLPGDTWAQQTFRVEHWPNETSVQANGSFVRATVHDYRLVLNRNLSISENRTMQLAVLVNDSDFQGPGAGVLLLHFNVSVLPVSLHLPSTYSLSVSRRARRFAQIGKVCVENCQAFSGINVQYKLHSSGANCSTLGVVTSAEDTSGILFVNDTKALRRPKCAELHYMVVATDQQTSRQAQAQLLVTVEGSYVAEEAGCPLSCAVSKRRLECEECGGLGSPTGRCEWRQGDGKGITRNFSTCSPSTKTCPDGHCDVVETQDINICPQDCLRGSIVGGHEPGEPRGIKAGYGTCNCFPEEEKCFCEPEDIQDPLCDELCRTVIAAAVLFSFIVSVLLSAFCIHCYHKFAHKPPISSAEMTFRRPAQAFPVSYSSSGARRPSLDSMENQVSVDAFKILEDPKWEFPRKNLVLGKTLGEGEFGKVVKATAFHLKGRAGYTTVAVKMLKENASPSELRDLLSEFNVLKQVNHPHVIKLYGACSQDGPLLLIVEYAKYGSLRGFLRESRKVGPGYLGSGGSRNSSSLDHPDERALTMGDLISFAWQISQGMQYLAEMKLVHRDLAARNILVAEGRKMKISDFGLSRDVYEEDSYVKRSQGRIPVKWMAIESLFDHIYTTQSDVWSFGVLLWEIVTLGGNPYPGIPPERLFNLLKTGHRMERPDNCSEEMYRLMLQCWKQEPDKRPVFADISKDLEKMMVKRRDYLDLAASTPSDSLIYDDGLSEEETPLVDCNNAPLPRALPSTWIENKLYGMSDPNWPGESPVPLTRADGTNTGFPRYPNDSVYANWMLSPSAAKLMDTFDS

[23] = Cell cycle arrest in human MOLM13 cells assessed as accumulation at G0/G1 phase at 0.03 to 1 uM after 12 hrs by flow cytometry; format: functional, cell-based; conditions: MOLM-13
MV4-11 [24] = assay: Induction of apoptosis in human MV4-11 cells assessed as cleaved PARP level at 0.03 to 1 uM after 48 hrs by immunoblot analysis; format: functional, cell-based
MOLM-13 = assay: Induction of apoptosis in human MOLM13 cells assessed as cleaved caspase-3 level at 0.03 to 1 uM after 12 hrs by immunoblot analysis; format: functional, cell-based
[25] = Tmax in Sprague-Dawley rat at 1 mg/kg, iv; format: ADME, organism-based; conditions: in vivo
[26] = target: Receptor-type tyrosine-protein kinase FLT3 (Homo sapiens) (UniProt P36888); conditions: MV4-11, 0.03 to 3 uM
[27] = target: Receptor-type tyrosine-protein kinase FLT3 (Homo sapiens) (UniProt P36888); conditions: MOLM-14, 0.03 to 3 uM
[28] = target: Receptor-type tyrosine-protein kinase FLT3 (Homo sapiens) (UniProt P36888); conditions: BaF3
[29] = test system: Receptor-type tyrosine-protein kinase FLT3 (Homo sapiens), P36888 [D835H]; conditions: BaF3
[30] = target: Receptor-type tyrosine-protein kinase FLT3 (Homo sapiens) (UniProt P36888); conditions: MOLM-13, 0.03 to 3 uM
[31] = target: Receptor-type tyrosine-protein kinase FLT3 (Homo sapiens) (UniProt P36888); conditions: MOLM-13, 0.03 to 3 uM; remark: listed apart in the source
[32] = target: Receptor-type tyrosine-protein kinase FLT3 (Homo sapiens) (UniProt P36888); conditions: MOLM-14, 0.03 to 3 uM; remark: listed apart in the source
[33] = target: Receptor-type tyrosine-protein kinase FLT3 (Homo sapiens) (UniProt P36888); conditions: MOLM-13, 0.03 to 3 uM; remark: listed apart in the source
[34] = target: Receptor-type tyrosine-protein kinase FLT3 (Homo sapiens) (UniProt P36888); conditions: MV4-11, 0.03 to 3 uM; remark: listed apart in the source

Tyrosine-protein kinase Blk (Homo sapiens), sequence (P51451 2-505 limits assumed): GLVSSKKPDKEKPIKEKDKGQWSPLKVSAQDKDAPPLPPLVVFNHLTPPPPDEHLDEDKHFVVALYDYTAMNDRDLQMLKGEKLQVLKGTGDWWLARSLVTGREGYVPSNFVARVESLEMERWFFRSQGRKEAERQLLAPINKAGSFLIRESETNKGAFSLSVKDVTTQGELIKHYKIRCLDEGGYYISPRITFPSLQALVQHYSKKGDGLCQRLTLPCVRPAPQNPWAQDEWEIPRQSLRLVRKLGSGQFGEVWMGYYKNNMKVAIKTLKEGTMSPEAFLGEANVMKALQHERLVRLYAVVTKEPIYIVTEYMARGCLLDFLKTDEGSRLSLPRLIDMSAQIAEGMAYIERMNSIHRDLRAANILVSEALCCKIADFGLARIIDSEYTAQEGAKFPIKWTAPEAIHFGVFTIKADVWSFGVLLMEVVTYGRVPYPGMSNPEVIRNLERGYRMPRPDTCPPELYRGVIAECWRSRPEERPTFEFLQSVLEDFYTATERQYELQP

GI50 [1]: 0.94 µM | GI50 [2]: 1.9 µM | GI50 [3]: 3.8 µM | GI50 [4]: 0.3 µM | GI50 [5]: 2.5 µM | GI50 [6]: 0.28 µM | Cmax [11]: 1500 ng/mL | AUC(0-inf) [12]: 619 ng·h/mL | MRT inf [13]: 2.75 h | GI50 [16]: 0.011 µM | Activity [18]: 0.1% | Activity [19]: 0.5% | Activity [20]: 0% | Activity [21]: 0.35% | Activity [22]: 0.4% | Tmax [25]: 1.2 min | inhibition [26]: Active | inhibition [27]: Active | GI50 [28]: 0.016 µM | GI50 [29]: 0.004 µM | inhibition [30]: Active | inhibition [31]: Active | inhibition [32]: Active | inhibition [33]: Active | inhibition [34]: Active
Structure (SMILES): CN(C)CC(=O)N1CCC[C@@H](n2nc(-c3ccc(Oc4ccccc4)cc3)c3c(N)ncnc32)C1
GI50 [7]: 0.042 µM | GI50 [8]: 2.6 µM | GI50 [9]: 6.4 µM | GI50 [10]: 3.8 µM | Activity (Mus musculus): Non-toxic | Activity (MV4-11 [14]): 1.54 g | Activity (MV4-11 [15]): 0.94 g | GI50 at 72 h [17]: 4.9 µM | Activity [23]: Active | Activity (MV4-11 [24]): Active | Activity (MOLM-13): Active
